One assay has as its target D(1A) dopamine receptor (Bos taurus, UniProt Q95136). Nature of the assay: Displacement of [3H]SCH23390 from dopamine D1 receptor in bovine striatum. In outline: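 Bovine striatal homogenate was incubated with [3H]SCH 23390 and test compounds under the same binding conditions as the D2-family assays. Competition curves were fitted by sigmoid non-linear regression with logEC50 and Hill coefficient free. EC50 was converted to Ki by Cheng–Prusoff. Each experiment was run in triplicate.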
Background: Loss of bound radioactivity is the signal in a displacement assay; it reports binding, not function.

The next assay deals with D(3) dopamine receptor (Homo sapiens, UniProt P35462). Description: Displacement of [3H]spiperone from human dopamine D3 receptor expressed in CHO cells. It is filed as cell-based.
The target of assay [1] is T1, D(2) dopamine receptor (Homo sapiens, UniProt P14416). Nature of the assay: Displacement of [3H]spiperone from human dopamine D2short receptor expressed in CHO cells. In kind it is cell-based.
For a further assay, the target named is T2, D(4) dopamine receptor (Homo sapiens, UniProt P21917).
T2 sequence (P21917 whole entry): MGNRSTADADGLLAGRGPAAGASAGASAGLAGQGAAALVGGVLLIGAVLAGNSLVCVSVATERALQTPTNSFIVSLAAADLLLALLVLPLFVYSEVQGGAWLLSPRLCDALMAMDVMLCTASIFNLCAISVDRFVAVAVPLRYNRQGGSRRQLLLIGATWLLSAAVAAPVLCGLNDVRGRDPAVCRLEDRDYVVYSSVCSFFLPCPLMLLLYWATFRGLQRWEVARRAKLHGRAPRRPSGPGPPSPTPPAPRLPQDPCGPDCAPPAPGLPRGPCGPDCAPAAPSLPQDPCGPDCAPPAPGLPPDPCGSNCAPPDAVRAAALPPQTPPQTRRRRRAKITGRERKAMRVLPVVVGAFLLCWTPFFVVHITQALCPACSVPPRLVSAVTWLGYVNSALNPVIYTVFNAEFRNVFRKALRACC
Description: Displacement of [3H]spiperone from human dopamine D4.4 receptor expressed in CHO cells. It is filed as cell-based.

Assay [2] has as its target T1, D(2) dopamine receptor. Description: Displacement of [3H]spiperone from human dopamine D2long receptor expressed in CHO cells. It is filed as cell-based.
Assay [3] concerns the target T3, D(4) dopamine receptor (Homo sapiens) (UniProt P21917).
T3 sequence (whole entry): T2 sequence (P21917 whole entry)
Description: Partial agonist activity at human D4.4 receptor expressed in CHO cells assessed as inhibition of forskolin-stimulated cAMP accumulation after 20 mins by luminescence assay relative to quinpirole. In kind it is functional, cell-based. In outline:
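CHO cells expressing D4.4 were seeded 24 h ahead at 10,000 cells/well and washed with Krebs Ringer buffer, pH 7.4. Cells were exposed to graded compound concentrations with forskolin for 20 min at 25 °C. cAMP was read by cAMP-Glo luminescence, a PKA–luciferase readout. Quinpirole served as the reference full agonist. EC50 and Emax were taken from at least three experiments, each in triplicate.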
A general note: cAMP levels reflect the balance of adenylyl cyclase and phosphodiesterase activity.

Assay [4] deals with T3, D(4) dopamine receptor (Homo sapiens). Nature of the assay: Antagonist activity at human D4.4 receptor expressed in CHO cells assessed as inhibition of quinpirole-induced reduction in cAMP accumulation after 20 mins by luminescence assay. It is filed as functional, cell-based.

“And” between values parts separate entries of the source, which are not always exact repeats. Equal entries are not always repeated. The source made the active and inactive calls. No cut-off for these calls is given here.

Experimental findings from ChEMBL document CHEMBL2331212 (Bioorg Med Chem, 2013) are described below.

Sequence of D(3) dopamine receptor (P35462 whole entry): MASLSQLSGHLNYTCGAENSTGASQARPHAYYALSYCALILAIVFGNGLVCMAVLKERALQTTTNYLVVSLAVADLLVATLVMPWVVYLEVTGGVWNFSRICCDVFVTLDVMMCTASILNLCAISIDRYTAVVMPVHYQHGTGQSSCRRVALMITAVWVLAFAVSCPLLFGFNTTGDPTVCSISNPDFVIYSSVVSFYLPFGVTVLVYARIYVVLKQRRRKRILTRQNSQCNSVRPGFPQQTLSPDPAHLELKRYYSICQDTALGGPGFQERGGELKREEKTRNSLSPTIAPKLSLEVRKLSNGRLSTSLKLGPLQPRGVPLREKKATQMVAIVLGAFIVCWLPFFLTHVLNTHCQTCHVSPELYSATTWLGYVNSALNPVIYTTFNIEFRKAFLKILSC
Sequence of D(1A) dopamine receptor (Q95136 whole entry): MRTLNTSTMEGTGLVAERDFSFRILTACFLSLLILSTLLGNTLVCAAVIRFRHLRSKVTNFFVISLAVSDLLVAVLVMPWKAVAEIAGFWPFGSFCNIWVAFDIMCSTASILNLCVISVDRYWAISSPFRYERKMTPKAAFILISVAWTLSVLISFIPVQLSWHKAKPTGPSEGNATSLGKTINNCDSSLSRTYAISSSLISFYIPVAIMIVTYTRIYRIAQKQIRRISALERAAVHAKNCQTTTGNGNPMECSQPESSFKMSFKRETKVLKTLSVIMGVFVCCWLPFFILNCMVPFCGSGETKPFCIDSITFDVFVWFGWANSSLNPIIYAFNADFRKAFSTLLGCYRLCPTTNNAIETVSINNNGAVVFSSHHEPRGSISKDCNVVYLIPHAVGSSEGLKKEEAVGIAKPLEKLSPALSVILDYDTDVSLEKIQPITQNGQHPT
T1 sequence (P14416 whole entry): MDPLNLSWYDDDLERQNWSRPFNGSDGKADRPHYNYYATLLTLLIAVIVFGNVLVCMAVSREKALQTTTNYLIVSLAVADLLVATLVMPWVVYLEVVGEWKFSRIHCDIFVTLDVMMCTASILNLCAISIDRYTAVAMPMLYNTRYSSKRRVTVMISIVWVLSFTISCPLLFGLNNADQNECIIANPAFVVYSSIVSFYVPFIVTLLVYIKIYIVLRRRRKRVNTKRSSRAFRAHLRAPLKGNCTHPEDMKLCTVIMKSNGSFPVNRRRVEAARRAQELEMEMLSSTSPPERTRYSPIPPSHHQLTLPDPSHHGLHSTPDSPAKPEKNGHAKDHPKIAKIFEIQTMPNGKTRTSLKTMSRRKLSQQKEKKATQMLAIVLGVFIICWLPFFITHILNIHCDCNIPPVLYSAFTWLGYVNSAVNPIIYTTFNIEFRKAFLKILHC

A word on the Ki: it is the equilibrium dissociation constant of an inhibitor or competing ligand from its target. Take `c1ccc(-n2cc(CN3CCN(c4cc5ccc4CCc4ccc(cc4)CC5)CC3)cn2)cc1`: the Ki at D(1A) dopamine receptor was 2600 nM; on D(3) dopamine receptor, 18 nM; at D(2) dopamine receptor [1] it was 28 nM; on D(4) dopamine receptor it was 45 nM; at D(2) dopamine receptor [2], 39 nM.
`NCCc1ccc(O)c(O)c1` [DOPAMINE] registered an inhibition constant Ki on D(1A) dopamine receptor of 440 nM.
On D(1A) dopamine receptor, `c1ccc(N2CCN(Cc3cnn(-c4ccccc4)c3)CC2)cc1` yielded a Ki of 1600 nM. In addition, the Efficacy in assay [3] was 40%.
For the molecule `c1ccc(N2CCN(Cc3cnn(-c4cc5ccc4CCc4ccc(cc4)CC5)c3)CC2)cc1`, the inhibition entry in assay [4] was “Active”. Besides, the inhibition constant Ki was 1500 nM and 1700 nM at D(1A) dopamine receptor; 20 nM and 23 nM at D(3) dopamine receptor; 33 nM and 240 nM at D(2) dopamine receptor [1]; 2.5 nM and 4.5 nM on D(4) dopamine receptor; 55 nM and 350 nM at D(2) dopamine receptor [2]. For the same molecule, in assay [3], the Efficacy came to 19%.
